Experimental data reported in ChEMBL document CHEMBL5303300, “EUbOPEN Chemogenomics Library - Multiplex” (2023).
Where “and” joins values, the source holds several entries; their conditions need not be identical. Equal entries are not always repeated.

Experiments:
Type in all cases: toxicity, cell-based
Fibroblast = test: Multiplex assay against human fibroblast; details: number of replicates 2
In short: (§1)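 Four dyes were applied at seeding to live cells: Hoechst33342, BioTracker Green Microtubule Cytoskeleton Dye, MitoTracker Red and Annexin V Alexa Fluor 680. Imaging after compound addition used a CQ1 microscope at 37°C and 5% CO2. CellPathfinder machine-learning gating then sorted cells into Hoechst high-intensity objects or normal cells, normal cells into healthy, pyknosed or fragmented nuclei, and pyknosed cells into mitotic or apoptotic, with tubulin, mitochondrial-mass and membrane-permeability phenotypes given as per cents of healthy-nucleus cells.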

HEK-293T = test: Multiplex assay against HEK293T; details: human, number of replicates 2; in short: as §1
U2OS = test: Multiplex assay against U2OS; details: human, number of replicates 2; in short: as §1
[1] = 12 h, 1 µM, compound concentration 1 uM
[2] = 12 h, 10 µM, compound concentration 10 uM
[3] = 24 h, 1 µM, compound concentration 1 uM
[4] = 24 h, 10 µM, compound concentration 10 uM
[5] = 48 h, 1 µM, compound concentration 1 uM
[6] = 48 h, 10 µM, compound concentration 10 uM

## COC(=O)c1ccc2c(c1)NC(=O)/C2=C(\Nc1ccc(-c2nccn2C)cc1)c1ccccc1
Fibroblast; [1]
  Population Apoptotic (%): 35% and 43%
  Population Fragmented Nuclei (%): 10% and 29%
  Population Healthy Nuclei (%): 72% and 51%
  Population Hoechst High Intensity Objects (%): 0%
  Population Membrane Permeable-Phenotype (%): 2% and 1%
  Population Mitochondria Different-Phenotype (%): 1% and 3%
  Population Mitotic Cells (%): 64% and 56%
  Population Normal (%): 99%
  Population Pyknosed Nuclei (%): 17% and 19%
  Population Tubulin-Different-Phenotype (%): 7% and 9%
  Total Cell Count: 195 and 242
Fibroblast; [2]
  Population Apoptotic (%): 50% and 45%
  Population Fragmented Nuclei (%): 21% and 17%
  Population Healthy Nuclei (%): 59% and 62%
  Population Hoechst High Intensity Objects (%): 0%
  Population Membrane Permeable-Phenotype (%): 13% and 9%
  Population Mitochondria Different-Phenotype (%): 2%
  Population Mitotic Cells (%): 50% and 54%
  Population Normal (%): 100% and 99%
  Population Pyknosed Nuclei (%): 18% and 19%
  Population Tubulin-Different-Phenotype (%): 67% and 56%
  Total Cell Count: 317 and 270
Fibroblast; [3]
  Population Apoptotic (%): 64% and 60%
  Population Healthy Nuclei (%): 74% and 53%
  Population Hoechst High Intensity Objects (%): 0%
  Population Membrane Permeable-Phenotype (%): 3%
  Population Mitochondria Different-Phenotype (%): 0%
  Population Mitotic Cells (%): 35% and 39%
  Population Normal (%): 99%
  Population Pyknosed Nuclei (%): 15% and 14%
  Population Tubulin-Different-Phenotype (%): 11% and 8%
  Total Cell Count: 180 and 255
Fibroblast; [4]
  Population Apoptotic (%): 70% and 67%
  Population Fragmented Nuclei (%): 24%
  Population Healthy Nuclei (%): 59% and 54%
  Population Hoechst High Intensity Objects (%): 0%
  Population Membrane Permeable-Phenotype (%): 5% and 6%
  Population Mitochondria Different-Phenotype (%): 8% and 6%
  Population Mitotic Cells (%): 29% and 32%
  Population Normal (%): 99%
  Population Pyknosed Nuclei (%): 16% and 21%
  Population Tubulin-Different-Phenotype (%): 60% and 43%
  Total Cell Count: 317 and 264
Fibroblast; [5]
  Population Apoptotic (%): 48% and 73%
  Population Healthy Nuclei (%): 69% and 56%
  Population Hoechst High Intensity Objects (%): 0%
  Population Membrane Permeable-Phenotype (%): 1% and 3%
  Population Mitochondria Different-Phenotype (%): 0%
  Population Mitotic Cells (%): 51% and 26%
  Population Normal (%): 100% and 99%
  Population Pyknosed Nuclei (%): 20% and 9%
  Population Tubulin-Different-Phenotype (%): 3% and 8%
  Total Cell Count: 182 and 256
Fibroblast; [6]
  Population Apoptotic (%): 84% and 86%
  Population Fragmented Nuclei (%): 22% and 26%
  Population Healthy Nuclei (%): 62% and 56%
  Population Hoechst High Intensity Objects (%): 0% and 1%
  Population Membrane Permeable-Phenotype (%): 5% and 6%
  Population Mitochondria Different-Phenotype (%): 5% and 9%
  Population Mitotic Cells (%): 15% and 13%
  Population Normal (%): 100% and 98%
  Population Pyknosed Nuclei (%): 14% and 17%
  Population Tubulin-Different-Phenotype (%): 45% and 38%
  Total Cell Count: 302 and 261
HEK-293T; [1]
  Population Apoptotic (%): 50% and 35%
  Population Fragmented Nuclei (%): 3% and 2%
  Population Healthy Nuclei (%): 86%
  Population Hoechst High Intensity Objects (%): 4%
  Population Membrane Permeable-Phenotype (%): 4% and 3%
  Population Mitochondria Different-Phenotype (%): 20% and 17%
  Population Mitotic Cells (%): 49% and 64%
  Population Normal (%): 95%
  Population Pyknosed Nuclei (%): 10% and 11%
  Population Tubulin-Different-Phenotype (%): 52% and 51%
  Total Cell Count: 677 and 686
HEK-293T; [2]
  Population Apoptotic (%): 53% and 62%
  Population Fragmented Nuclei (%): 2% and 4%
  Population Healthy Nuclei (%): 83% and 81%
  Population Hoechst High Intensity Objects (%): 10% and 11%
  Population Membrane Permeable-Phenotype (%): 6% and 5%
  Population Mitochondria Different-Phenotype (%): 37% and 38%
  Population Mitotic Cells (%): 46% and 37%
  Population Normal (%): 89% and 88%
  Population Pyknosed Nuclei (%): 13% and 14%
  Population Tubulin-Different-Phenotype (%): 88% and 93%
  Total Cell Count: 504 and 530
HEK-293T; [3]
  Population Apoptotic (%): 30% and 31%
  Population Fragmented Nuclei (%): 5% and 3%
  Population Healthy Nuclei (%): 87% and 88%
  Population Hoechst High Intensity Objects (%): 6% and 7%
  Population Membrane Permeable-Phenotype (%): 4% and 1%
  Population Mitochondria Different-Phenotype (%): 8% and 5%
  Population Mitotic Cells (%): 69% and 68%
  Population Normal (%): 93% and 92%
  Population Pyknosed Nuclei (%): 6% and 8%
  Population Tubulin-Different-Phenotype (%): 35% and 36%
  Total Cell Count: 1123 and 936
HEK-293T; [4]
  Population Apoptotic (%): 55% and 74%
  Population Fragmented Nuclei (%): 6% and 5%
  Population Healthy Nuclei (%): 79% and 80%
  Population Hoechst High Intensity Objects (%): 9% and 11%
  Population Membrane Permeable-Phenotype (%): 3% and 4%
  Population Mitochondria Different-Phenotype (%): 27% and 38%
  Population Mitotic Cells (%): 44% and 25%
  Population Normal (%): 90% and 88%
  Population Pyknosed Nuclei (%): 13% and 14%
  Population Tubulin-Different-Phenotype (%): 81% and 89%
  Total Cell Count: 660 and 604
HEK-293T; [5]
  Population Apoptotic (%): 28% and 24%
  Population Fragmented Nuclei (%): 12% and 9%
  Population Healthy Nuclei (%): 84% and 87%
  Population Hoechst High Intensity Objects (%): 9%
  Population Membrane Permeable-Phenotype (%): 4% and 3%
  Population Mitochondria Different-Phenotype (%): 0% and 1%
  Population Mitotic Cells (%): 72% and 75%
  Population Normal (%): 90%
  Population Pyknosed Nuclei (%): 2% and 3%
  Population Tubulin-Different-Phenotype (%): 12% and 19%
  Total Cell Count: 2887 and 2005
HEK-293T; [6]
  Population Apoptotic (%): 46% and 56%
  Population Fragmented Nuclei (%): 11% and 8%
  Population Healthy Nuclei (%): 83% and 85%
  Population Hoechst High Intensity Objects (%): 11%
  Population Membrane Permeable-Phenotype (%): 5% and 4%
  Population Mitochondria Different-Phenotype (%): 10% and 22%
  Population Mitotic Cells (%): 53% and 43%
  Population Normal (%): 88%
  Population Pyknosed Nuclei (%): 5% and 6%
  Population Tubulin-Different-Phenotype (%): 64% and 85%
  Total Cell Count: 1119 and 790
U2OS; [1]
  Population Healthy Nuclei (%): 70% and 88%
  Population Hoechst High Intensity Objects (%): 0%
  Population Membrane Permeable-Phenotype (%): 12% and 2%
  Population Mitochondria Different-Phenotype (%): 4% and 0%
  Population Mitotic Cells (%): 100% and 64%
  Population Normal (%): 100%
  Population Pyknosed Nuclei (%): 2% and 8%
  Population Tubulin-Different-Phenotype (%): 54% and 83%
U2OS; [2]
  Population Apoptotic (%): 50% and 68%
  Population Healthy Nuclei (%): 43% and 77%
  Population Hoechst High Intensity Objects (%): 0%
  Population Membrane Permeable-Phenotype (%): 25% and 15%
  Population Mitochondria Different-Phenotype (%): 7% and 20%
  Population Mitotic Cells (%): 50% and 31%
  Population Normal (%): 100%
  Population Pyknosed Nuclei (%): 16% and 15%
  Population Tubulin-Different-Phenotype (%): 55% and 43%
  Total Cell Count: 62 and 186
U2OS; [3]
  Population Apoptotic (%): 84% and 57%
  Population Healthy Nuclei (%): 91% and 65%
  Population Hoechst High Intensity Objects (%): 0%
  Population Membrane Permeable-Phenotype (%): 2% and 11%
  Population Mitochondria Different-Phenotype (%): 0% and 5%
  Population Mitotic Cells (%): 15% and 42%
  Population Normal (%): 100%
  Population Pyknosed Nuclei (%): 5% and 13%
  Population Tubulin-Different-Phenotype (%): 79% and 44%
U2OS; [4]
  Population Apoptotic (%): 58% and 68%
  Population Healthy Nuclei (%): 42% and 74%
  Population Hoechst High Intensity Objects (%): 0%
  Population Membrane Permeable-Phenotype (%): 22% and 10%
  Population Mitochondria Different-Phenotype (%): 27% and 31%
  Population Mitotic Cells (%): 41% and 31%
  Population Normal (%): 100%
  Population Pyknosed Nuclei (%): 23% and 20%
  Population Tubulin-Different-Phenotype (%): 50% and 52%
U2OS; [5]
  Population Apoptotic (%): 50% and 62%
  Population Healthy Nuclei (%): 71% and 90%
  Population Hoechst High Intensity Objects (%): 0%
  Population Membrane Permeable-Phenotype (%): 5% and 2%
  Population Mitochondria Different-Phenotype (%): 3% and 0%
  Population Mitotic Cells (%): 50% and 37%
  Population Normal (%): 100%
  Population Pyknosed Nuclei (%): 9% and 5%
  Population Tubulin-Different-Phenotype (%): 58% and 86%
U2OS; [6]
  Population Apoptotic (%): 93% and 88%
  Population Healthy Nuclei (%): 40% and 72%
  Population Hoechst High Intensity Objects (%): 3% and 0%
  Population Membrane Permeable-Phenotype (%): 27% and 11%
  Population Mitochondria Different-Phenotype (%): 40% and 21%
  Population Mitotic Cells (%): 6% and 11%
  Population Normal (%): 96% and 99%
  Population Pyknosed Nuclei (%): 27% and 21%
  Population Tubulin-Different-Phenotype (%): 59% and 40%
